Data reported in ChEMBL document CHEMBL4680311, “Synthesis, characterization, in vitro SAR study, and preliminary in vivo toxicity evaluation of naphthylmethyl substituted bis-imidazolium salts” (Bioorg Med Chem, 2021).

Columns and labels:
NCI-H226 = experiment: Antiproliferative activity against human NCI-H226 cells assessed as cell growth at 10 uM incubated for 48 hrs by sulforhodamine B assay relative to control; format: functional; conditions: read-out: Activity
How it was run: (§1)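 NCI DTP NCI-60 one-dose screen on the NSCLC panel. Cells were seeded at densities set by doubling rate and incubated 24 h. They were then exposed to a single 10 μM dose for 48 h. Each value is a growth percentage relative to the initial cell population: positive means net growth, negative means net cell kill.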

NCI-H23 = experiment: Antiproliferative activity against human NCI-H23 cells assessed as cell growth at 10 uM incubated for 48 hrs by sulforhodamine B assay relative to control; format: functional; conditions: read-out: Activity; how it was run: as §1
NCI-H460 [1] = experiment: Antiproliferative activity against human NCI-H460 cells assessed as cell growth at 10 uM incubated for 48 hrs by sulforhodamine B assay relative to control; format: functional; conditions: read-out: Activity; how it was run: as §1
HCC827 = experiment: Cytotoxicity against human HCC827 cells assessed as cell growth inhibition measured after 72 hrs by MTT assay; format: functional, cell-based; conditions: HCC827, 72 h
How it was run: (§2)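 Cells kept in RPMI 1640 with 10% FBS at 37 °C, 5% CO₂, passaged every 2–3 days; grown to confluence, seeded at 5,000–7,000 cells/well depending on line, incubated 24 h. Compounds dissolved in 1% DMSO, diluted in medium to 1, 4, 16, 32 μM (6 replicates each), 72 h exposure. MTT 3–4 h, medium aspirated, DMSO added, 15 min, OD 540 nm; IC50 relative to untreated cells.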

NCI-H522 = experiment: Antiproliferative activity against human NCI-H522 cells assessed as cell growth at 10 uM incubated for 48 hrs by sulforhodamine B assay relative to control; format: functional; conditions: read-out: Activity; how it was run: as §1
HOP-62 = experiment: Antiproliferative activity against human HOP-62 cells assessed as cell growth at 10 uM incubated for 48 hrs by sulforhodamine B assay relative to control; format: functional; conditions: read-out: Activity; how it was run: as §1
NCI-H460 [2] = experiment: Cytotoxicity against human NCI-H460 cells assessed as cell growth inhibition measured after 72 hrs by MTT assay; format: functional, cell-based; conditions: NCI-H460, 72 h; how it was run: as §2
NCI-H322M = experiment: Antiproliferative activity against human NCI-H322M cells assessed as cell growth at 10 uM incubated for 48 hrs by sulforhodamine B assay relative to control; format: functional; conditions: read-out: Activity; how it was run: as §1
NCI-H1975 = experiment: Cytotoxicity against human NCI-H1975 cells assessed as cell growth inhibition measured after 72 hrs by MTT assay; format: functional, cell-based; conditions: NCI-H1975, 72 h; how it was run: as §2
A549 [3] = experiment: Antiproliferative activity against human A549/ATCC cells assessed as cell growth at 10 uM incubated for 48 hrs by sulforhodamine B assay relative to control; format: functional; conditions: read-out: Activity; how it was run: as §1
EKVX = experiment: Antiproliferative activity against human EKVX cells assessed as cell growth at 10 uM incubated for 48 hrs by sulforhodamine B assay relative to control; format: functional; conditions: read-out: Activity; how it was run: as §1
A549 [4] = experiment: Cytotoxicity against human A549 cells assessed as cell growth inhibition measured after 72 hrs by MTT assay; format: functional, cell-based; conditions: A549, 72 h; how it was run: as §2
HOP-92 = experiment: Antiproliferative activity against human HOP-92 cells assessed as cell growth at 10 uM incubated for 48 hrs by sulforhodamine B assay relative to control; format: functional; conditions: read-out: Activity; how it was run: as §1

**Q.** With `c1ccc2cc(Cn3cc[n+](CCCCCCCn4cc[n+](Cc5ccc6ccccc6c5)c4)c3)ccc2c1` as the molecule, how does the growth at 10 µM (NCI-H226) read?
**A.** The growth at 10 µM was 59.5%.

**Q.** What about the growth at 10 µM (NCI-H23) of the same molecule?
**A.** The growth at 10 µM was 14.4%.

**Q.** What about the growth at 10 µM (NCI-H460 [1]) of the same molecule?
**A.** Its growth at 10 µM is 14.6%.

**Q.** What about the IC50 (HCC827) of the same molecule?
**A.** Its IC50 is 10 µM.

**Q.** And the growth at 10 µM (NCI-H522)?
**A.** Its growth at 10 µM is 5.87%.

**Q.** And the growth at 10 µM (HOP-62)?
**A.** The growth at 10 µM was 32.6%.

**Q.** And the IC50 (NCI-H460 [2])?
**A.** The IC50 was 3 µM.

**Q.** And the growth at 10 µM (NCI-H322M)?
**A.** The growth at 10 µM was 58.6%.

**Q.** And the IC50 (NCI-H1975)?
**A.** Its IC50 is 3 µM.

**Q.** And the growth at 10 µM (A549 [3])?
**A.** Its growth at 10 µM is 26.7%.

**Q.** And the growth at 10 µM (EKVX)?
**A.** Its growth at 10 µM is 27.9%.

**Q.** And the IC50 (A549 [4])?
**A.** Its IC50 is 2 µM.

**Q.** Which results are given for `c1ccc2cc(Cn3cc[n+](Cn4cc[n+](Cc5ccc6ccccc6c5)c4)c3)ccc2c1`?
**A.** growth at 10 µM (NCI-H226): 92.6%; growth at 10 µM (NCI-H23): 88.3%; growth at 10 µM (HOP-92): 67%; IC50 (HCC827): > 30 µM; growth at 10 µM (NCI-H522): 51%; growth at 10 µM (HOP-62): 84.2%; IC50 (NCI-H460 [2]): 16 µM; growth at 10 µM (NCI-H322M): 87.6%; IC50 (NCI-H1975): > 30 µM; growth at 10 µM (A549 [3]): 70.8%; growth at 10 µM (EKVX): 89.4%; IC50 (A549 [4]): > 30 µM

**Q.** What does the source list for `c1ccc2cc(Cn3cc[n+](CCCn4cc[n+](Cc5ccc6ccccc6c5)c4)c3)ccc2c1`?
**A.** growth at 10 µM (NCI-H226): 81.9%; growth at 10 µM (NCI-H23): 77.8%; growth at 10 µM (NCI-H460 [1]): 75.3%; growth at 10 µM (HOP-92): 67.5%; IC50 (HCC827): > 30 µM; growth at 10 µM (NCI-H522): 56.6%; growth at 10 µM (HOP-62): 67.2%; IC50 (NCI-H460 [2]): 20 µM; growth at 10 µM (NCI-H322M): 84.4%; IC50 (NCI-H1975): > 30 µM; growth at 10 µM (A549 [3]): 62.3%; growth at 10 µM (EKVX): 82.7%; IC50 (A549 [4]): 22 µM

**Q.** `c1ccc2cc(Cn3cc[n+](CCCCn4cc[n+](Cc5ccc6ccccc6c5)c4)c3)ccc2c1` was tested. Which growth at 10 µM (NCI-H226) did it give?
**A.** Its growth at 10 µM is 82%.

**Q.** What about the growth at 10 µM (NCI-H23) of the same molecule?
**A.** Its growth at 10 µM is 44%.

**Q.** And the growth at 10 µM (NCI-H460 [1])?
**A.** Its growth at 10 µM is 38.2%.

**Q.** What about the growth at 10 µM (HOP-92) of the same molecule?
**A.** Its growth at 10 µM is 68.4%.

**Q.** And the IC50 (HCC827)?
**A.** The IC50 was 13 µM.

**Q.** And the growth at 10 µM (NCI-H522)?
**A.** The growth at 10 µM was 43.4%.

**Q.** What about the growth at 10 µM (HOP-62) of the same molecule?
**A.** The growth at 10 µM was 54.8%.

**Q.** And the IC50 (NCI-H460 [2])?
**A.** Its IC50 is 4 µM.

**Q.** And the growth at 10 µM (NCI-H322M)?
**A.** Its growth at 10 µM is 90%.

**Q.** What about the IC50 (NCI-H1975) of the same molecule?
**A.** The IC50 was 11 µM.

**Q.** And the growth at 10 µM (A549 [3])?
**A.** Its growth at 10 µM is 49.3%.

**Q.** What about the growth at 10 µM (EKVX) of the same molecule?
**A.** Its growth at 10 µM is 58.1%.

**Q.** And the IC50 (A549 [4])?
**A.** Its IC50 is 4 µM.

**Q.** `c1ccc2cc(Cn3cc[n+](CCCCCn4cc[n+](Cc5ccc6ccccc6c5)c4)c3)ccc2c1` was tested. Which growth at 10 µM (NCI-H226) did it give?
**A.** Its growth at 10 µM is 72.6%.

**Q.** What about the growth at 10 µM (NCI-H23) of the same molecule?
**A.** The growth at 10 µM was 45.3%.

**Q.** What about the growth at 10 µM (NCI-H460 [1]) of the same molecule?
**A.** The growth at 10 µM was 30.5%.

**Q.** And the growth at 10 µM (HOP-92)?
**A.** Its growth at 10 µM is 66%.

**Q.** What about the IC50 (HCC827) of the same molecule?
**A.** Its IC50 is over 30 µM.

**Q.** What about the growth at 10 µM (NCI-H522) of the same molecule?
**A.** The growth at 10 µM was 35.7%.

**Q.** And the growth at 10 µM (HOP-62)?
**A.** Its growth at 10 µM is 57%.

**Q.** What about the IC50 (NCI-H460 [2]) of the same molecule?
**A.** The IC50 was 2 µM.

**Q.** And the growth at 10 µM (NCI-H322M)?
**A.** The growth at 10 µM was 86.2%.

**Q.** What about the IC50 (NCI-H1975) of the same molecule?
**A.** The IC50 was 12 µM.

**Q.** What about the growth at 10 µM (A549 [3]) of the same molecule?
**A.** Its growth at 10 µM is 41.7%.

**Q.** What about the growth at 10 µM (EKVX) of the same molecule?
**A.** Its growth at 10 µM is 47.1%.

**Q.** And the IC50 (A549 [4])?
**A.** The IC50 was 4 µM.
